Reference: ChEMBL document CHEMBL3992505, “Optimization of substituted imidazobenzodiazepines as novel asthma treatments” (Eur J Med Chem, 2017)
Active and inactive are the calls of the source. The rule behind the calls is not given here.

Key:
Blood [1] = experiment: Half life in mouse blood at 5 mg/kg, ip by LC/MS/MS analysis; format: ADME, organism-based; settings: in vivo
[2] = Cytotoxicity in HEK293 cells after 48 hrs by Cell-titer Glo reagent based assay; settings: human, read-out: LD50
In short: (§1)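 Cells (HEK293, HepG2 or BEAS2B) exposed to compounds at a range of concentrations for 48 h; viability read by Cell-Titer Glo luminescence. Normalized to DMSO (negative) and 3-dibutylamino-1-(4-hexyl-phenyl)-propan-1-one at 150 μM final in DMSO (positive).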

[3] = Half life in mouse brain at 5 mg/kg, ip by LC/MS/MS analysis; format: ADME, organism-based
Lung = experiment: AUC (0 to t) in mouse lung at 5 mg/kg, ip by LC/MS/MS analysis; format: ADME, organism-based; settings: in vivo
Liver [4] = experiment: Metabolic stability in human liver microsomes assessed as compound remaining at 10 uM after 1 hr by LC-MS/MS analysis; format: ADME, microsome
In short: (§2)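 Compound stability was measured in human or mouse liver microsomes as percent remaining after 1 h. Data came from two independent experiments, each run in triplicate.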

Liver [5] = experiment: Metabolic stability in mouse liver microsomes assessed as compound remaining at 10 uM after 1 hr by LC-MS/MS analysis; format: ADME, microsome; in short: as §2
[6] = Tmax in mouse brain at 5 mg/kg, ip by LC/MS/MS analysis; format: ADME, organism-based
Blood [7] = experiment: Tmax in mouse blood assessed as (S)-7-Methoxy-N-methyl-9-oxo-11,12,13,13a-tetrahydro-9H-benzo[e]imidazo[5,1-c]pyrrolo[1,2-a][1,4]diazepine-1-carboxamide at 5 mg/kg, ip by LC/MS/MS analysis; format: ADME, organism-based; settings: in vivo
[8] = Cmax in mouse blood at 5 mg/kg, ip by LC/MS/MS analysis; format: ADME, organism-based; set-up: dose 5 mg/kg, route intraperitoneal
Mus musculus [9] = experiment: Antiasthamatic effect in BALB/c mouse model of ovalbumin-induced asthma assessed as inhibition of airway hyperresponsiveness at 40 mg/kg, ip administered 40 mins as single dose prior to measurement; format: functional, organism-based
[10] = Elimination rate constant in mouse lung at 5 mg/kg, ip by LC/MS/MS analysis; format: ADME, organism-based
Blood [11] = experiment: Drug metabolism in mouse blood assessed as (S)-7-Methoxy-9-oxo-11,12,13,13a-tetrahydro-9H-benzo[e]imidazo[5,1-c]pyrrolo[1,2-a][1,4]di-azepine-1-carboxylic acid formation at 5 mg/kg, ip by LC/MS/MS analysis; format: ADME, organism-based; settings: in vivo
Mus musculus [12] = experiment: Neurotoxicity in Swiss Webster mouse assessed as induction of senorimotor impairment at 40 mg/kg, ip administered 10 mins prior to testing and measured for 3 mins at 10 to 60 mins after drug administration by rotarod method; format: toxicity, organism-based; settings: in vivo
In short: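 Swiss Webster mice, pre-trained at 15 rpm until they held on for 3 min at three consecutive sessions, were given a single i.p. dose of 40 mg/kg in 10% DMSO/40% propylene glycol/50% PBS. Rotarod at 15 rpm for 3 min at 10, 30 and 60 min after dosing. Falls before 3 min scored as fail, with time of fall recorded. N = 10, mean ± SEM. Vehicle and diazepam 5 mg/kg i.p. controls. Mice rested 2–3 days between doses.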

[13] = Half life in mouse lung at 5 mg/kg, ip by LC/MS/MS analysis; format: ADME, organism-based
[14] = Cmax in mouse lung at 5 mg/kg, ip by LC/MS/MS analysis; format: ADME, organism-based; set-up: dose 5 mg/kg, route intraperitoneal
[15] = Cytotoxicity in human BEAS2B cells after 48 hrs by Cell-titer Glo reagent based assay; set-up: species or system BEAS-2B; settings: read-out: LD50; in short: as §1
Liver [16] = experiment: Half life in mouse liver microsomes at 10 uM by LC-MS/MS analysis; format: ADME, microsome; settings: microsomes, 10 µM
[17] = Elimination rate constant in mouse brain at 5 mg/kg, ip by LC/MS/MS analysis; format: ADME, organism-based
[18] = target: GABA A receptor alpha-4/beta-3/gamma-2 (Homo sapiens) (UniProt P18507+P28472+P48169); experiment: Activity at GABAA alpha4beta3gamma2 receptor (unknown origin) expressed in HEK293T cells assessed as potentiation of GABA-mediated increase in channel current under holding potential at -80 mV at 1 uM by patch clamp assay; format: cell-based
[19] = Elimination rate constant in mouse blood at 5 mg/kg, ip by LC/MS/MS analysis; format: ADME, organism-based
Blood [20] = experiment: Drug metabolism in mouse blood assessed as (S)-7-Methoxy-N-methyl-9-oxo-11,12,13,13a-tetrahydro-9H-benzo[e]imidazo[5,1-c]pyrrolo[1,2-a][1,4]diazepine-1-carboxamide formation at 5 mg/kg, ip after 3 mins by LC/MS/MS analysis; format: ADME, organism-based; settings: in vivo, 0.05 h
Blood [21] = experiment: Half life in mouse blood assessed as (S)-7-Methoxy-N-methyl-9-oxo-11,12,13,13a-tetrahydro-9H-benzo[e]imidazo[5,1-c]pyrrolo[1,2-a][1,4]diazepine-1-carboxamide at 5 mg/kg, ip by LC/MS/MS analysis; format: ADME, organism-based; settings: in vivo
[22] = Cytotoxicity in human HepG2 cells after 48 hrs by Cell-titer Glo reagent based assay; settings: read-out: LD50; in short: as §1
Brain = experiment: Cmax in mouse brain at 5 mg/kg, ip by LC/MS/MS analysis; format: ADME, organism-based; set-up: dose 5 mg/kg, route intraperitoneal; settings: in vivo
Blood [23] = experiment: Elimination rate constant in mouse blood assessed as (S)-7-Methoxy-N-methyl-9-oxo-11,12,13,13a-tetrahydro-9H-benzo[e]imidazo[5,1-c]pyrrolo[1,2-a][1,4]diazepine-1-carboxamide at 5 mg/kg, ip by LC/MS/MS analysis; format: ADME, organism-based; settings: in vivo
Mus musculus [24] = experiment: Antiasthamatic effect in BALB/c mouse model of ovalbumin-induced asthma assessed as inhibition of airway hyperresponsiveness at 40 mg/kg, ip bid for 5 days; format: functional, organism-based

COc1ccc2c(c1)C(=O)N1CCC[C@H]1c1c(C(=O)N(C)C)ncn1-2
t1/2 (Blood [1]): 8.8 min | CC50 at 48 h [2]: > 400 µM | half-life [3]: 10.3 min | AUCt (Lung): 764 ng·min/g | Stability (Liver [4]): 92.4% | Stability (Liver [5]): 82.5% | Tmax [6]: 10 min | Tmax (Blood [7]): 40 min | Cmax [8]: 691 ng/mL | Activity (Mus musculus [9]): inactive | k el [10]: 0.000983 s⁻¹ | Drug metabolism (Blood [11]): Metabolite_Notdetected | Activity (Mus musculus [12]): Non-Toxic | half-life [13]: 11.7 min | Cmax [14]: 30 ng/g | CC50 at 48 h [15]: > 400 µM | t1/2 (Liver [16]): 63.3 min | k el [17]: 0.00112 s⁻¹ | Activity [18]: 319 to 545% | k el [19]: 0.0013 s⁻¹ | Drug metabolism (Blood [20]): Metabolite_Detected | t1/2 (Blood [21]): 24.3 min | CC50 at 48 h [22]: > 400 µM | Cmax (Brain): 123 ng/g | Kel (Blood [23]): 0.028 min⁻¹ | Activity (Mus musculus [24]): Active
